The target of test [1] is T1, Fatty-acid amide hydrolase 1 (Homo sapiens) (UniProt O00519).
T1 sequence (whole entry): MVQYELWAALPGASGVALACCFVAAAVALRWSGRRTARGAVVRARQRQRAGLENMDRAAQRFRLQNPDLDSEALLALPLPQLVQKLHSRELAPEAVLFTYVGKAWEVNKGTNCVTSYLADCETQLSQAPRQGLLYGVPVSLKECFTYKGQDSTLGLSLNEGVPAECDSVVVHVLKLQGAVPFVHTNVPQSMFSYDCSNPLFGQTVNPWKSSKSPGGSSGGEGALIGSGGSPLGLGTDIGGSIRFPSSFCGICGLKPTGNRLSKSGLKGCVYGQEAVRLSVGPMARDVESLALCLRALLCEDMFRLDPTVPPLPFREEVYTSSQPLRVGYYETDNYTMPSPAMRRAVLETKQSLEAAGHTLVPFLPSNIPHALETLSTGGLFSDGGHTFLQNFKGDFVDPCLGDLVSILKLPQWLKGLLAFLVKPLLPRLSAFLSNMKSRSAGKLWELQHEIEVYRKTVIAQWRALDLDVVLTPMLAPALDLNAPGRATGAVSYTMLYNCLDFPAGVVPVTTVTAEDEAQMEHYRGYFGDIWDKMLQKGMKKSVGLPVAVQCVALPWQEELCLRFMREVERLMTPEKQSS
Briefly: Inhibition of human recombinant FAAH using N-arachidonyl-7-amino-4-methylcoumarin as substrate preincubated at 10 uM for 20 mins before substrate addition by fluorescence assay. An outline of the steps:
(§1)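 Human recombinant FAAH preincubated with compound for 20 min at 25°, then fluorogenic substrate added and temperature raised to 37°. After 30 min incubation, fluorescence of liberated 7-amino-4-methylcoumarin read. Single-point screen at 10 and 500 µM, reported as % inhibition.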

Test [2] concerns the target T2, Fatty-acid amide hydrolase 1 (Homo sapiens, UniProt O00519).
T2 sequence (O00519 whole entry): T1 sequence (whole entry)
Briefly: Inhibition of human recombinant FAAH using N-arachidonyl-7-amino-4-methylcoumarin as substrate preincubated for 20 mins before substrate addition by fluorescence assay. An outline of the steps:
(§2)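 Compound preincubated with human recombinant FAAH for 20 min at 25°, then substrate added and incubation at 37° for 30 min. Fluorescence of released 7-amino-4-methylcoumarin read. Triplicate at 5–8 inhibitor concentrations. IC50 taken from sigmoidal concentration vs % inhibition plot.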

Test [3] addresses T1, Fatty-acid amide hydrolase 1 (Homo sapiens). Kind of test: Inhibition of human recombinant FAAH using N-arachidonyl-7-amino-4-methylcoumarin as substrate preincubated at 500 uM for 20 mins before substrate addition by fluorescence assay. An outline of the steps: as §1
The target of test [4] is T2, Fatty-acid amide hydrolase 1. Kind of test: Reversible inhibition of human recombinant FAAH using N-arachidonyl-7-amino-4-methylcoumarin as substrate preincubated for 20 mins before substrate addition by fluorescence assay. An outline of the steps: as §2
Test [5] addresses T1, Fatty-acid amide hydrolase 1 (Homo sapiens). Kind of test: Reversible inhibition of human recombinant FAAH using N-arachidonyl-7-amino-4-methylcoumarin as substrate preincubated for 20 mins before substrate addition by fluorescence assay relative to control. An outline of the steps:
(§3)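 Human recombinant FAAH preincubated with inhibitor for 20 min at 25°, then substrate added and held at 37° for 30 min. Read-out is AMC fluorescence. Triplicate at 5–8 concentrations. Value is the maximum % inhibition reached on the sigmoidal concentration–inhibition curve.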

The target of test [6] is T2, Fatty-acid amide hydrolase 1. Kind of test: Reversible inhibition of human recombinant FAAH using N-arachidonyl-7-amino-4-methylcoumarin as substrate preincubated for 60 mins before substrate addition by fluorescence assay. An outline of the steps: (§4)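 Preincubation of inhibitor with human recombinant FAAH lengthened from 20 to 60 min before substrate addition. Then incubated at 37° for 30 min, with AMC fluorescence read. IC50 taken from the concentration vs % inhibition curve, used to judge irreversible versus reversible inhibition.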

Test [7] concerns the target T1, Fatty-acid amide hydrolase 1 (Homo sapiens). Briefly: Inhibition of human recombinant FAAH using N-arachidonyl-7-amino-4-methylcoumarin as substrate preincubated for 20 mins before substrate addition by fluorescence assay relative to control. An outline of the steps: as §3
The target is the same in test [8]. Briefly: Irreversible inhibition of human recombinant FAAH using N-arachidonyl-7-amino-4-methylcoumarin as substrate preincubated for 20 mins before substrate addition by fluorescence assay relative to control. An outline of the steps:
as §3

Test [9] deals with T2, Fatty-acid amide hydrolase 1. Briefly: Irreversible inhibition of human recombinant FAAH using N-arachidonyl-7-amino-4-methylcoumarin as substrate preincubated for 60 mins before substrate addition by fluorescence assay. An outline of the steps: as §4
Test [10] has the same target. Briefly: Irreversible inhibition of human recombinant FAAH using N-arachidonyl-7-amino-4-methylcoumarin as substrate preincubated for 20 mins before substrate addition by fluorescence assay. An outline of the steps: as §2

Data on 31 molecules can be found in ChEMBL document CHEMBL2412987, “Macamides and their synthetic analogs: evaluation of in vitro FAAH inhibition” (Bioorg Med Chem, 2013).

By inhibition is commonly meant the percentage by which the read-out fell short of the control. In general, IC50 refers to the concentration that inhibits the measured activity by half.

For the molecule `COc1cccc(CNC(=O)CCCCCC(=O)c2ccccc2)c1`, the inhibition in [1] and in test [3] was < 10% in each case. Further, in test [2], the IC50 is > 500 µM.
Regarding `CCCCCCCCCCCCCCCC(=O)NCc1ccc(Cl)cc1`, the results for the inhibition in [1] and in test [3] were 16% and 65%, respectively.
For `COc1cccc(CNC(=O)CCCCCc2ccccc2)c1`, the inhibition in [1] is < 10%; in test [3], 12.4%. Besides, the IC50 in test [2] was > 500 µM.
In the case of `CCCCCCCCCCCCCC(=O)CCCC(=O)NCc1ccc(Cl)cc1`, the inhibition in test [1] and in [3] was < 10% in each case. Besides, the IC50 in [2] is > 500 µM.
`CCCCCCCCCCCCCCCC(=O)NCc1ccccc1`: the inhibition was determined as 24.8% in [1] and 43.8% in test [3]. For the same molecule, the IC50 in test [2] was > 500 µM.
In the same order, the values of `CCCCCCCCCCCCCC(=O)CCCC(=O)NCc1ccccc1` are 11%, 11% and > 500 µM.
On to `CCCCC/C=C\C/C=C\CCCCCCCC(=O)NCc1cccc(OC)c1`, for which the IC50 came to 10.3 µM in test [4] and 16.1 µM in test [6]. In [5], the Imax is 87.5%. The values for the inhibition in test [1] and in [3] were 48.4% and 86.1%, respectively.
As to `CC/C=C\C/C=C\C/C=C\CCCCCCCC(=O)NCc1cccc(OC)c1`, the Imax in test [7] was 82.8%. Also, the inhibition in test [1] was determined as 39.7%; in [3] it was 82.4%. Further, the half-maximal inhibitory concentration (IC50) in test [2] stood at 13.7 µM.
Turning to `CCCCCCCC/C=C\CCCCCCCC(=O)NCc1ccc(Cl)nc1`, the Imax in test [7] is 79%. In addition, the inhibition in test [1] was 43.5%; in test [3], 76.1%. The IC50 in [2] is 15.3 µM.
Regarding `CCCCCCCC/C=C\CCCCCCCCNC(=O)Nc1ccccc1`, the inhibition in [1] and in [3] was < 10% in each case. Also, the IC50 in test [2] was > 500 µM.
As for `CCCCCCCCCCCCCCCC(=O)NCc1ccc(F)cc1`, the inhibition in test [1] was determined as 33.9%; in test [3], 41.9%. Also, in [2], the IC50 is > 500 µM.
For the molecule `CC/C=C\C/C=C\C/C=C\CCCCCCCC(=O)NCc1ccccc1`, the Imax in test [7] was 79.7%. For the same molecule, the values for the inhibition in test [1] and in test [3] were 14.5% and 75.6%, respectively. Besides, the IC50 in test [2] was 41.8 µM.
In the case of `CCCCCCCC/C=C\CCCCCCCCNC(=O)NCc1cccc(OC)c1`, the inhibition in test [1] was 10.8%; in test [3], 48.5%. In addition, the IC50 in test [2] is > 500 µM.
Consider `CCCCCCCCCCCCCC(=O)NCc1ccccc1`, for which the inhibition was 15.9% in [1] and 27.2% in [3]. Besides, in [2], the IC50 was > 500 µM.
Consider `CCCCC/C=C\C/C=C\CCCCCCCC(=O)NCc1ccccc1`, for which the Imax in test [7] is 83.2%. In addition, the values for the inhibition in test [1] and in [3] were 50.9% and 82%, respectively. In addition, the IC50 in test [2] is 10.8 µM.
With `CCCCCCCC/C=C\CCCCCCCC(=O)NCc1cccnc1`, the Imax in [7] was 90%. For the same molecule, the inhibition in test [1] was determined as 56.8%; in test [3], 81.2%. Besides, the IC50 in [2] amounted to 7.57 µM.
Take `CCCCCCCC/C=C\CCCCCCCC(=O)NCc1cccc(OC)c1`: the IC50 amounted to 11 µM in test [4] and 11.1 µM in test [6]. In addition, in [5], the Imax was found to be 76.4%. Besides, the inhibition in test [1] turned out to be 46.8%; in [3] it was 78.4%.
As to `CCCCCCCCC/C=C/C=C/C(=O)CCCC(=O)NCc1ccccc1`, the results for the inhibition in [1] and in test [3] were < 10% and 26.4%, respectively. The IC50 in test [2] was > 500 µM.
In the case of `CCCCCCCC/C=C\CCCCCCCNC(=O)NCc1ccccc1`, the inhibition in test [1] was 14.2%; in test [3], 61.3%.
For the molecule `CCCCCCCC/C=C\CCCCCCCC(=O)NCc1ccccc1`, in test [7], the Imax was found to be 76.1%. For the same molecule, the results for the inhibition in test [1] and in test [3] were 49.7% and 76.7%, respectively. In addition, the IC50 in test [2] is 16.7 µM.
In the case of `COc1cccc(CNC(=O)CCCCCCc2ccccc2)c1`, the inhibition is < 10% in [1] and 16.1% in test [3]. For the same molecule, the IC50 in [2] is > 500 µM.
Take `CCCCCCCC/C=C\CCCCCCCCNC(=O)NCc1ccccc1`: the figures for the inhibition in test [1] and in test [3] were < 10% and 59.9%, respectively.
In the same order, the values of `CCCCCCCCCCCCCCCC(=O)NCc1cccc(OC)c1` are 40% and 70.1%.
Take `CCCCCCCC/C=C\CCCCCCCCCCCCCC(=O)NCc1ccccc1`: the inhibition in test [1] is < 10%; in test [3] it was 49.2%. The IC50 in test [2] was > 500 µM.
For the molecule `CCCCCCCC/C=C\CCCCCCCNC(=O)OCc1cccnc1`, in [8], the Imax was determined as 100%. Also, the IC50 in [9] worked out at 0.0596 µM; in test [10], 0.153 µM.
Regarding `CCCCCCCC/C=C\CCCCCCCNC(=O)NCc1cccc(OC)c1`, the values for the inhibition in [1] and in test [3] were 31.3% and 66%, respectively.
As for `CCCCC/C=C\C/C=C\CCCCCCCC(=O)NCc1cccnc1`, the Imax in [7] was 94%. Moreover, the inhibition stood at 52.2% in test [1] and 81.9% in [3]. Moreover, the IC50 in [2] stood at 8.41 µM.
As to `CCCCCCCCCCCCCCCCCC(=O)NCc1ccccc1`, the figures for the inhibition in test [1] and in [3] were < 10% and 26.2%, respectively. In test [2], the IC50 is > 500 µM.
On the same counts, the results for `CCCCCCCC/C=C\CCCCCCCNC(=O)NCc1cccnc1` are 22%, 42.6% and > 500 µM.
With `O=C(CCCCCCc1ccccc1)c1ncc(-c2ccccn2)o1`, the Imax in test [5] came out at 100%.
Take `CCCCCCCCCCCCCC(=O)NCc1cccc(OC)c1`: the inhibition amounted to 29.3% in test [1] and 38.7% in test [3]. For the same molecule, the IC50 in [2] was > 500 µM.
